Results: ChEMBL document CHEMBL1142887, “N-Phenyl-N'-(2-chloroethyl)ureas (CEU) as potential antineoplastic agents. Part 2: role of omega-hydroxyl group in the covalent binding to beta-tubulin” (2007)

Key:
HT-29 = assay: Growth inhibition of HT29 cells after 48 hrs; assay type: functional; settings: Homo sapiens, HT-29, 48 h
How it was run: (§1)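 NCI screening protocol. Cells in high-glucose DMEM with 5% bovine calf serum preincubated 24 h at 37 °C, 5% CO₂, then exposed 48 h to drug, final 10 to 0.3 µM (DMSO below 0.5%). TCA fixation, sulforhodamine B staining, absorbance at 585 nm against a plate fixed on treatment day to give growth inhibition and GI50. At least two experiments in triplicate.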

M21 = assay: Growth inhibition of M21 cells after 48 hrs; assay type: functional; settings: Homo sapiens, M21, 48 h; how it was run: as §1
MCF7 = assay: Growth inhibition of MCF7 cells after 48 hrs; assay type: functional; settings: Homo sapiens, MCF7, 48 h; how it was run: as §1
MDA-MB-231 = assay: Alkylation of beta-tubulin in MDA-MB-231 cells at 5 uM by electrophoretic mobility shift assay after 48 hrs; assay type: cell-based; settings: Homo sapiens
HT-1080 = assay: Cell cycle arrest by accumulation at G2/M phase in HT1080 cells at 10 uM; assay type: functional, Homo sapiens
How it was run: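 HT 1080 cells incubated with drug (dissolved in DMSO, 0.5% final DMSO in medium; DMSO control). Cells harvested, fixed in ice-cold ethanol, and 5 × 10⁵ cells per sample stained with propidium iodide 50 µg/mL plus RNase A 40 U/mL for 30 min at room temperature. Flow cytometry gave % apoptotic cells and % G0/G1, S and G2/M populations.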

M21 (human) [1] = assay: Induction of apoptosis in M21 cells at 3 uM
M21 (human) [2] = assay: Induction of apoptosis in M21 cells at 10 uM
M21 (human) [3] = assay: Induction of apoptosis in M21 cells at 25 uM
M21 (human) [4] = assay: Cell cycle arrest by accumulation at S phase in M21 cells at 3 uM
M21 (human) [5] = assay: Cell cycle arrest by accumulation at S phase in M21 cells at 10 uM
M21 (human) [6] = assay: Cell cycle arrest in M21 cells by accumulation at S phase at 25 uM
M21 (human) [7] = assay: Cell cycle arrest by accumulation at G2/M phase in M21 cells at 3 uM
M21 (human) [8] = assay: Cell cycle arrest by accumulation at G0/G1 phase in M21 cells at 3 uM
M21 (human) [9] = assay: Cell cycle arrest in M21 cells by accumulation at G2/M phase at 25 uM
M21 (human) [10] = assay: Cell cycle arrest by accumulation at G0/G1 phase in M21 cells at 10 uM
M21 (human) [11] = assay: Cell cycle arrest in M21 cells by accumulation at G0/G1 phase at 25 uM
M21 (human) [12] = assay: Induction of apoptosis in M21 cells at 4 uM
M21 (human) [13] = assay: Induction of apoptosis in M21 cells at 1.2 uM
M21 (human) [14] = assay: Cell cycle arrest in M21 cells by accumulation at S phase at 4 uM
M21 (human) [15] = assay: Cell cycle arrest in M21 cells by accumulation at S phase at 1.2 uM
M21 (human) [16] = assay: Cell cycle arrest by accumulation at G2/M phase in M21 cells at 4 uM
M21 (human) [17] = assay: Cell cycle arrest in M21 cells by accumulation at G0/G1 phase at 4 uM
M21 (human) [18] = assay: Cell cycle arrest in M21 cells by accumulation at G2/M phase at 1.2 uM
M21 (human) [19] = assay: Cell cycle arrest in M21 cells by accumulation at G0/G1 phase at 1.2 uM

Question: Which GI50 (HT-29) does the source give for CCCCCCCc1cccc(NC(=O)NCCCl)c1 here?
Answer: The GI50 was 1 µM.

Question: What about the GI50 (M21) of the same compound?
Answer: Its GI50 is 1 µM.

Question: What about the GI50 (MCF7) of the same compound?
Answer: Its GI50 is 2 µM.

Question: How did the GI50 (HT-29) turn out when COCCCc1cccc(NC(=O)NCCCl)c1 was run?
Answer: Its GI50 is 4 µM.

Question: What about the GI50 (M21) of the same compound?
Answer: The GI50 was 5 µM.

Question: And the GI50 (MCF7)?
Answer: Its GI50 is > 10 µM.

Question: With CCCCCCc1cccc(NC(=O)NCCCl)c1 as the compound, how does the GI50 (HT-29) read?
Answer: The GI50 was 1 µM.

Question: What about the GI50 (M21) of the same compound?
Answer: Its GI50 is 1 µM.

Question: What about the GI50 (MCF7) of the same compound?
Answer: Its GI50 is 1 µM.

Question: COCCCCc1cccc(NC(=O)NCCCl)c1 was tested. Which GI50 (HT-29) did it give?
Answer: The GI50 was 1 µM.

Question: What about the GI50 (M21) of the same compound?
Answer: Its GI50 is 2 µM.

Question: And the GI50 (MCF7)?
Answer: The GI50 was 3 µM.

Question: How did the GI50 (HT-29) turn out when COCCc1cccc(NC(=O)NCCCl)c1 was run?
Answer: The GI50 was 4 µM.

Question: What about the GI50 (M21) of the same compound?
Answer: Its GI50 is 6 µM.

Question: What about the GI50 (MCF7) of the same compound?
Answer: Its GI50 is 14 µM.

Question: CCCCCc1cccc(NC(=O)NCCCl)c1 was tested. Which GI50 (MCF7) did it give?
Answer: The GI50 was 1 µM.

Question: And the Activity (MDA-MB-231)?
Answer: The Activity was 90%.

Question: What about the Activity (HT-1080) of the same compound?
Answer: The Activity was 68.06%.

Question: What about the Activity (M21 (human) [1]) of the same compound?
Answer: The Activity was 6.16%.

Question: What about the Activity (M21 (human) [2]) of the same compound?
Answer: The Activity was 8.59%.

Question: What about the Activity (M21 (human) [3]) of the same compound?
Answer: Its Activity is 7.84%.

Question: And the Activity (M21 (human) [4])?
Answer: The Activity was 17.75%.

Question: What about the Activity (M21 (human) [5]) of the same compound?
Answer: The Activity was 13.28%.

Question: What about the Activity (M21 (human) [6]) of the same compound?
Answer: Its Activity is 15.23%.

Question: And the Activity (M21 (human) [7])?
Answer: The Activity was 60.78%.

Question: And the Activity (M21 (human) [8])?
Answer: The Activity was 15.06%.

Question: What about the Activity (M21 (human) [9]) of the same compound?
Answer: The Activity was 68.48%.

Question: What about the Activity (M21 (human) [10]) of the same compound?
Answer: The Activity was 7.85%.

Question: And the Activity (M21 (human) [11])?
Answer: The Activity was 8.75%.

Question: COCc1cccc(NC(=O)NCCCl)c1 was tested. Which GI50 (HT-29) did it give?
Answer: Its GI50 is > 10 µM.

Question: And the GI50 (M21)?
Answer: Its GI50 is > 10 µM.

Question: And the GI50 (MCF7)?
Answer: The GI50 was > 10 µM.

Question: For COc1cccc(NC(=O)NCCCl)c1, which GI50 (HT-29) is on record?
Answer: The GI50 was > 10 µM.

Question: What about the GI50 (M21) of the same compound?
Answer: The GI50 was > 10 µM.

Question: What about the GI50 (MCF7) of the same compound?
Answer: Its GI50 is > 10 µM.

Question: For O=C(NCCCl)Nc1cccc(CCCCCO)c1, which Activity (M21 (human) [12]) is on record?
Answer: The Activity was 9.83%.

Question: What about the Activity (M21 (human) [2]) of the same compound?
Answer: Its Activity is 10.71%.

Question: What about the Activity (M21 (human) [13]) of the same compound?
Answer: The Activity was 7.58%.

Question: And the Activity (M21 (human) [14])?
Answer: Its Activity is 12.12%.

Question: And the Activity (M21 (human) [5])?
Answer: The Activity was 12.11%.

Question: What about the Activity (M21 (human) [15]) of the same compound?
Answer: The Activity was 16.65%.

Question: And the Activity (M21 (human) [16])?
Answer: The Activity was 70.24%.

Question: What about the Activity (M21 (human) [17]) of the same compound?
Answer: Its Activity is 7.57%.

Question: And the Activity (M21 (human) [18])?
Answer: Its Activity is 21.82%.

Question: What about the Activity (M21 (human) [10]) of the same compound?
Answer: The Activity was 5.9%.

Question: What about the Activity (M21 (human) [19]) of the same compound?
Answer: Its Activity is 54.35%.

Question: Which results are given for COCCCCCc1cccc(NC(=O)NCCCl)c1?
Answer: GI50 (MCF7): 1 µM; Activity (MDA-MB-231): 81%; Activity (HT-1080): 68.57%; Activity (M21 (human) [1]): 8.5%; Activity (M21 (human) [2]): 9.02%; Activity (M21 (human) [3]): 8.63%; Activity (M21 (human) [4]): 19.98%; Activity (M21 (human) [5]): 14.37%; Activity (M21 (human) [6]): 13.79%; Activity (M21 (human) [7]): 40.22%; Activity (M21 (human) [8]): 31.28%; Activity (M21 (human) [9]): 70.84%; Activity (M21 (human) [10]): 7.52%; Activity (M21 (human) [11]): 6.74%
